The text below walks through data of ChEMBL document CHEMBL4602707, “Synthesis and Structure-Activity Relationship of Pyxinol Derivatives as Novel Anti-Inflammatory Agents” (ACS Med Chem Lett, 2020).

Series [1] concerns RAW264.7. The series is described as follows: Cytotoxicity against LPS-stimulated mouse RAW264.7 cells at 20 uM after 24 hrs by MTT assay. It counts as cell-based. The conditions noted are these: raw264.7, 24 h. In short, it runs like this:
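RAW264.7 cells co-treated with test agent (20 μM) and LPS (1 μg/mL) for 24 h; survival read by MTT. Mean ± SD, n = 3; significance versus control group.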

The test system of series [2] is RAW264.7. In words: Antiinflammatory activity in mouse RAW264.7 cells assessed as inhibition of LPS-induced NO production at 20 uM after 24 hrs by Griess method. It counts as functional, cell-based. In a few lines:
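RAW264.7 cells co-treated with test agent (20 μM) and LPS (1 μg/mL) for 24 h. NO released to medium measured by Griess assay. Hydrocortisone sodium succinate (20 μM) positive control. Mean ± SD, n = 3; significance versus control.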

The test system of series [3] is RAW264.7. In words: Inhibition of LPS-stimulated NFkappaB activation in mouse RAW264.7 cells assessed as reduction in LPS-induced IkappaB degradation at 20 uM after 2 hrs by Western blot analysis. Format: cell-based. In short, it runs like this:
(§1)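 RAW264.7 cells co-treated 2 h with LPS (1 μg/mL) plus test agent (10, 20, 30 μM) or hydrocortisone sodium succinate (20 μM). IκB phosphorylation and degradation assessed as NF-κB pathway read-out. Mean ± SD, n = 3; significance versus LPS-stimulated group.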

In series [4] the test system is RAW264.7. In words: Inhibition of LPS-stimulated NFkappaB activation in mouse RAW264.7 cells assessed as reduction in LPS-induced IkappaB phosphorylation at 20 uM after 2 hrs by Western blot analysis. It counts as cell-based. In a few lines: as §1
Series [5] has as its system RAW264.7. In words: Antiinflammatory activity in mouse RAW264.7 cells assessed as reduction in LPS-induced iNOS expression at 20 uM after 24 hrs by Western blot analysis. Format: functional, cell-based. In a few lines: (§2)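 RAW264.7 cells co-treated 24 h with LPS (1 μg/mL) plus test agent (10, 20, 30 μM) or hydrocortisone sodium succinate (20 μM). COX-2 and iNOS protein levels determined. Mean ± SD of three independent experiments; significance versus LPS-stimulated group.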

Series [6] relates to RAW264.7. The series is described as follows: Antiinflammatory activity in mouse RAW264.7 cells assessed as reduction in LPS-induced COX2 protein expression at 20 uM after 24 hrs by Western blot analysis. Format: functional, cell-based. In a few lines: as §2
Series [7] concerns RAW264.7. The series is described as follows: Antiinflammatory activity in mouse RAW264.7 cells assessed as reduction in LPS-stimulated TNF alpha secretion preincubated for 2 hrs followed by LPS addition and measured after 4 hrs by ELISA. It counts as functional, cell-based. In short, it runs like this: (§3)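 RAW264.7 cells pretreated 2 h with test agent (10, 20, 30 μM) or hydrocortisone sodium succinate (20 μM), then LPS (1 μg/mL) for 4 h. TNF-α and IL-6 production measured. Mean ± SD, n = 3; significance versus control group.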

The test system of series [8] is RAW264.7. In words: Antiinflammatory activity in mouse RAW264.7 cells assessed as reduction in LPS-induced IL-6 secretion preincubated for 2 hrs followed by LPS addition and measured after 4 hrs by ELISA. Format: functional, cell-based. In short, it runs like this: as §3
Series [9] has as its system RAW264.7. In words: Antiinflammatory activity in mouse RAW264.7 cells assessed as reduction in LPS-induced iNOS expression after 24 hrs by Western blot analysis. It counts as functional, cell-based. In short, it runs like this: as §2
The subject of series [10] is RAW264.7. The series is described as follows: Antiinflammatory activity in mouse RAW264.7 cells assessed as reduction in LPS-induced COX2 protein expression after 24 hrs by Western blot analysis. It counts as functional, cell-based. In a few lines:
as §2

The test system of series [11] is RAW264.7. In words: Inhibition of LPS-stimulated NFkappaB activation in mouse RAW264.7 cells assessed as reduction in LPS-induced IkappaB degradation at 10 to 30 uM after 2 hrs by Western blot analysis. It counts as cell-based. In a few lines: as §1
Series [12] deals with RAW264.7. The series is described as follows: Inhibition of LPS-stimulated NFkappaB activation in mouse RAW264.7 cells assessed as reduction in LPS-induced IkappaB phosphorylation at 10 to 30 uM after 2 hrs by Western blot analysis. Format: cell-based. In a few lines: as §1
The subject of series [13] is RAW264.7. In words: Antiinflammatory activity in LPS-induced mouse RAW264.7 cells in presence of glucocorticoid receptor antagonist RU-486. It counts as functional, cell-based.

The structures appear in SMILES notation. Activity calls are given as the source filed them. The rule behind the calls is not given here.

For the compound `CC(C)(O)[C@H]1CC[C@@](C)([C@H]2CC[C@]3(C)[C@@H]2[C@@H](N)C[C@@H]2[C@@]4(C)CC[C@H](O)C(C)(C)[C@@H]4CC[C@]23C)O1`, the Activity result with RAW264.7 [1] is “Toxic”.
On to `CCCCCC(=O)O[C@H]1CC[C@]2(C)[C@H]3C[C@@H](O)[C@@H]4[C@@H]([C@]5(C)CC[C@@H](C(C)(C)O)O5)CC[C@@]4(C)[C@]3(C)CC[C@H]2C1(C)C`, for which, in the series with RAW264.7 [1], the Activity result is given as “Non-Toxic”. Also, the inhibition result with RAW264.7 [2] was “Active”.
Regarding `C[C@]12CCC(=O)C=C1CC[C@@H]1[C@@H]2[C@@H](O)C[C@@]2(C)[C@H]1CC[C@]2(O)C(=O)COC(=O)CCC(=O)O`, the inhibition entry with RAW264.7 [3] and in the series on RAW264.7 [4] was “Active” each time. The outcome with RAW264.7 [5] and with RAW264.7 [6] was Active.
Regarding `CC(C)(O)[C@H]1CC[C@@](C)([C@H]2CC[C@]3(C)[C@@H]2[C@H](O)C[C@@H]2[C@@]4(C)CC[C@H](O)C(C)(C)[C@@H]4CC[C@]23C)O1`, the Activity result with RAW264.7 [1] is “Non-Toxic”. Besides, the inhibition entry in the series with RAW264.7 [2] is “Active”.
As to `CC(C)(O)[C@H]1CC[C@@](C)([C@H]2CC[C@]3(C)[C@@H]2[C@H](O)C[C@@H]2[C@@]4(C)CC/C(=N\O)C(C)(C)[C@@H]4CC[C@]23C)O1`, the Activity entry was “Non-Toxic” in the series on RAW264.7 [1]; “Dose-dependent effect” in the series with RAW264.7 [7]; “Dose-dependent effect” with RAW264.7 [8]; “Dose-dependent effect” in the series on RAW264.7 [9]; “Dose-dependent effect” with RAW264.7 [10]. In addition, the inhibition entry in the series with RAW264.7 [2], in the series with RAW264.7 [11] and in the series with RAW264.7 [12] was “Active” in each case. In the series with RAW264.7 [13], the result was Active.
As for `CC(C)(O)[C@H]1CC[C@@](C)([C@H]2CC[C@]3(C)[C@@H]2C(=O)C[C@@H]2[C@@]4(C)CC[C@H](O)C(C)(C)[C@@H]4CC[C@]23C)O1`, the Activity entry with RAW264.7 [1] was “Non-Toxic”. The inhibition result with RAW264.7 [2] is “Active”.
The matching figures for `CC(C)(O)[C@@H]1CC[C@@](C)([C@H]2CC[C@]3(C)[C@@H]2[C@H](O)C[C@@H]2[C@@]4(C)CC[C@H](O)C(C)(C)[C@@H]4CC[C@]23C)O1`: “Non-Toxic” and “inactive”.
Turning to `CC(C)(O)[C@H]1CC[C@@](C)([C@H]2CC[C@]3(C)[C@@H]2[C@H](O)C[C@@H]2[C@@]4(C)CC[C@H](N)C(C)(C)[C@@H]4CC[C@]23C)O1`, in the series on RAW264.7 [1], the Activity entry is “Non-Toxic”. Besides, the inhibition result in the series with RAW264.7 [2] is “Active”.
As for `CC(C)(O)[C@H]1CC[C@@](C)([C@H]2CC[C@]3(C)[C@@H]2C(=N)C[C@@H]2[C@@]4(C)CC[C@H](O)C(C)(C)[C@@H]4CC[C@]23C)O1`, the Activity entry in the series with RAW264.7 [1] is on record as “Non-Toxic”. Moreover, in the series on RAW264.7 [2], the inhibition entry was “inactive”.
In the case of `CC(C)(O)[C@H]1CC[C@@](C)([C@H]2CC[C@]3(C)[C@@H]2C(=O)C[C@@H]2[C@@]4(C)CCC(=O)C(C)(C)[C@@H]4CC[C@]23C)O1`, in the series with RAW264.7 [1], the Activity entry is “Non-Toxic”.
As to `CC(C)(O)[C@H]1CC[C@@](C)([C@H]2CC[C@]3(C)[C@@H]2/C(=N/O)C[C@@H]2[C@@]4(C)CC[C@H](O)C(C)(C)[C@@H]4CC[C@]23C)O1`, the Activity entry in the series on RAW264.7 [1] was “Non-Toxic”. Besides, the inhibition entry in the series with RAW264.7 [2] was “inactive”.
In the case of `CC(C)(O)[C@@H]1CC[C@@](C)([C@H]2CC[C@]3(C)[C@@H]2[C@H](O)C[C@@H]2[C@@]4(C)CC/C(=N\O)C(C)(C)[C@@H]4CC[C@]23C)O1`, in the series with RAW264.7 [1], the Activity entry is “Non-Toxic”. The inhibition result with RAW264.7 [2] is “Active”.
On to `CC(C)(O)[C@H]1CC[C@@](C)([C@H]2CC[C@]3(C)[C@@H]2[C@@H](O)C[C@@H]2[C@@]4(C)CC[C@H](O)C(C)(C)[C@@H]4CC[C@]23C)O1`, for which the inhibition entry in the series on RAW264.7 [2] is “inactive”.
On to `CC(C)(O)[C@H]1CC[C@@](C)([C@H]2CC[C@]3(C)[C@@H]2[C@H](O)C[C@@H]2[C@@]4(C)CCC(=O)C(C)(C)[C@@H]4CC[C@]23C)O1`, for which the Activity result in the series with RAW264.7 [1] is reported as “Non-Toxic”. In addition, the inhibition result in the series with RAW264.7 [2] is “Active”.
Turning to `CC(C)(O)[C@H]1CC[C@@](C)([C@H]2CC[C@]3(C)[C@@H]2[C@H](O)C[C@@H]2[C@@]4(C)CC[C@@H](N)C(C)(C)[C@@H]4CC[C@]23C)O1`, the Activity entry in the series on RAW264.7 [1] is reported as “Non-Toxic”. Further, the inhibition result in the series on RAW264.7 [2] was “Active”.
Consider `CCCCCC(=O)O[C@H]1CC[C@]2(C)[C@H]3C[C@@H](O)[C@@H]4[C@@H]([C@]5(C)CC[C@H](C(C)(C)O)O5)CC[C@@]4(C)[C@]3(C)CC[C@H]2C1(C)C`, for which the Activity result with RAW264.7 [1] was “Non-Toxic”. Further, the inhibition entry in the series with RAW264.7 [2] is “Active”.
Consider `CC(C)(O)[C@@H]1CC[C@@](C)([C@H]2CC[C@]3(C)[C@@H]2[C@H](O)C[C@@H]2[C@@]4(C)CCC(=O)C(C)(C)[C@@H]4CC[C@]23C)O1`, for which the Activity entry in the series on RAW264.7 [1] is “Non-Toxic”. In the series with RAW264.7 [2], the inhibition result was “Active”.
For `CC(C)(O[Si](C)(C)C(C)(C)C)[C@H]1CC[C@@](C)([C@H]2CC[C@]3(C)[C@@H]2[C@H](O)C[C@@H]2[C@@]4(C)CC[C@H](O)C(C)(C)[C@@H]4CC[C@]23C)O1`, the Activity result in the series with RAW264.7 [1] is reported as “Non-Toxic”. Further, in the series with RAW264.7 [2], the inhibition result was “inactive”.
The like results for `CC(C)(O)[C@@H]1CC[C@@](C)([C@H]2CC[C@]3(C)[C@@H]2[C@H](O)C[C@@H]2[C@@]4(C)CC[C@H](N)C(C)(C)[C@@H]4CC[C@]23C)O1` were, in that order, “Non-Toxic” and “Active”.
